# Legend:
# [1] = test system: Canis familiaris; experiment: Antihypertensive activity in anesthetized normotensive mongrel dog assessed as maximum decrease in blood pressure at 1 mg/kg, iv administered at 30 mins intervals; type: functional, Canis lupus familiaris
# Method in brief: (§1)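 Anesthetized normotensive mongrel dogs each received escalating iv doses of 0.1, 0.4 and 1.0 mg/kg at 30-min intervals. After each interval, the maximum fall in blood pressure (mm) was read against control. Doses refer to the amine salts and are uncorrected; one agent was given as free base. At least two dogs were used per compound, and ranges are reported.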
# [2] = test system: Canis familiaris; experiment: Antihypertensive activity in anesthetized normotensive mongrel dog assessed as maximum decrease in blood pressure at 0.4 mg/kg, iv administered at 30 mins intervals; type: functional, Canis lupus familiaris; method in brief: as §1
# [3] = test system: Canis familiaris; experiment: Antihypertensive activity in anesthetized normotensive mongrel dog assessed as maximum decrease in blood pressure at 0.1 mg/kg, iv administered at 30 mins intervals; type: functional, Canis lupus familiaris; method in brief: as §1
# [4] = Drug metabolism in dog assessed as parent compound level in urine; type: ADME, Canis lupus familiaris; settings: read-out: Drug excretion
# [5] = Drug metabolism in dog assessed as parent compound level in bile; type: ADME, Canis lupus familiaris; settings: read-out: Drug excretion
# [6] = Drug metabolism in rat assessed as parent compound level in urine; type: ADME; settings: read-out: Drug excretion
# [7] = Drug metabolism in rat assessed as parent compound level in bile; type: ADME; settings: read-out: Drug excretion
dose excreted [4] [%],dose excreted [5] [%],dose excreted [6] [%],dose excreted [7] [%],SMILES,Activity [1] [mmHg],Activity [2] [mmHg],Activity [3] [mmHg]
,,,,COc1cc2nc(N3CCN(C(=O)c4ccco4)CC3)nc(N)c2cc1O.O=S(=O)(O)O,15,10,
,,,,COc1cc2c(N)nc(N3CCN(C(=O)c4ccco4)CC3)nc2cc1O.O=S(=O)(O)O,18,12,
,,,,COc1cc2nc(N)nc(N)c2cc1OC,23,3,0
6,6,6,6,COc1cc2nc(N3CCN(C(=O)c4ccco4)CC3)nc(N)c2cc1OC.Cl [PRAZOSIN HYDROCHLORIDE],55,45,20
